PAD4 inh: blocks human protein arginine deiminase 4; Q9UM07; recombinant PAD4, RCA probe fluorescence polarization; inhibition, % at 6.36 µM; actives 0.41% (n = 330,000);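 active = percent inhibition above a cutoff equal to the mean of all tested compounds plus 3 SD, cut at about 15% in these data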;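 also: 0% = PAD4 with RCA probe and DMSO and 100% = probe without PAD4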
Target sequence (Q9UM07 whole entry, looked up): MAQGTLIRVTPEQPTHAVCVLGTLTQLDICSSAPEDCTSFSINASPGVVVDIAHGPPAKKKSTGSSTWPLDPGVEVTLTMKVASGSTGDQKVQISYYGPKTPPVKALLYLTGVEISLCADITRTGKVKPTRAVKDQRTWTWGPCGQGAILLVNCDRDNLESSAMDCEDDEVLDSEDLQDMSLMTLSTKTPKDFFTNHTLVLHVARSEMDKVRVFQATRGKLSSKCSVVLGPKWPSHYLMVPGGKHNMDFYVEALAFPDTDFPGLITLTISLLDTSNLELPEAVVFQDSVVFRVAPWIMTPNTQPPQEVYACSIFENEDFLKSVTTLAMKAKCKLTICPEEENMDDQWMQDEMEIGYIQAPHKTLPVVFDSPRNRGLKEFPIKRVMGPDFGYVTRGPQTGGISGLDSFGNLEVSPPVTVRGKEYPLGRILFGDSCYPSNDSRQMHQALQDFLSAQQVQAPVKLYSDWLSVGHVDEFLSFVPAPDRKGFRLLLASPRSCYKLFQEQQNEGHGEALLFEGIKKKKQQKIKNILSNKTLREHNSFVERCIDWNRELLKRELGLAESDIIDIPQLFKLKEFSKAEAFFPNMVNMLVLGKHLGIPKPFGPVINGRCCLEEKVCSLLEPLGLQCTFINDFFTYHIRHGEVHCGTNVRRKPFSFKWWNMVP
TDP2 absorb: blocks human TDP2 phosphodiesterase activity; actives 0.34% (n = 370,000); recombinant TDP2, T5PNP hydrolysis, p-nitrophenol absorbance 415 nm; inhibition, % at 12.8 µM; O95551;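 active = inhibition above the mean of all tested compounds plus 3 SD, set per campaign, cut at about 25% in these data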;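 also: 0% = DMSO with enzyme and 100% = buffer with substrate but no TDP2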
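Test system: Human TDP2 enzyme | Reagent: 5 mM T5PNP | Compound dosing: 12.8 µM single point, 1% DMSO | Incubation: Enzyme reaction with compound for 2 h at 37 °C | Technique: p-Nitrophenol epi absorbance | Read-out: % inhibition relative to enzyme-containing and enzyme-free wells | Benchmarks: High control without enzyme, low control DMSO plus TDP2 | Replicates: Singlicate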
UCH37 inh: blocks the human deubiquitinase UCH37 | actives 0.33% (n = 330,000) | purified proteasome/UCH37, Ub-AMC cleavage fluorescence | AID 588478 | inhibition, % (concentration not given with the values);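 active = mean inhibition over replicate wells above about 20%, limit read from the data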;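 also: 0% = compound-free wells with enzyme and 100% = wells lacking proteasome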
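Assay system: Proteasome-bound UCH37. Buffer or medium: pH 7.4 Tris-HCl (50 mM) with ovalbumin, ATP-MgCl2, DTT. Incubation: 30 min preincubation with enzyme, 25 min cleavage at room temperature. Measured by: fluorescence, ex 355 nm, em 460 nm. Read-out basis: percent inhibition. Control set: wells without proteasome as full block, compound-free enzyme plus substrate as uninhibited.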
HKDC1 inh: inhibitors of human hexokinase HKDC1; actives 0.16% (n = 340,000); inhibition, % at 20 µM; Q2TB90; recombinant HKDC1, G6PDH/diaphorase resazurin coupled fluorescence;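 active = inhibition above about 35% when tested at 20 µM, limit read from the data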;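 also: plate controls were DMSO wells with enzyme for no effect and DMSO wells lacking enzyme for full effect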
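System: Recombinant HKDC1 hexokinase | Amount: HKDC1 at 5 µg/mL | Reagent: Glucose with 1 mM ATP | Doses: Single 20 µM dose | Incubation: Reaction time 90 min, room temperature, protected from light | Signal: Coupled resazurin fluorescence, excitation 525 nm, emission 613 nm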
CTSL1 counter: counter-screen for PFM18AAP inhibitors: inhibitors of F. hepatica cathepsin L1. recombinant F. hepatica cathepsin L1, Z-Leu-Arg-MCA fluorescence. inhibition, % at 5.96 µM. actives 0.49% (n = 300,000);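 active = inhibition above the mean of all tested compounds plus 3 SD, set per screening campaign, cut at about 17% in these data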;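 also: 0% = plate median of test compound wells and 100% = 1 µM Z-Phe-Ala-diazomethylketone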
GSTO1 inh: blocks human GSTO1 in RBBP9 counter-screen | inhibition, % at 5.96 µM | recombinant GSTO1, activity-based probe fluorescence polarization | P78417 | AID 1974 | actives 1.1% (n = 300,000);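 active = inhibition above the campaign mean inhibition plus 3 SD, cut at about 35% in these data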;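 also: 0% = GSTO1-1 with DMSO and 100% = wells lacking GSTO1-1 enzyme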
GSTO1 inh conf: GSTO1 (human) inhibition, confirmation. recombinant GSTO1, probe fluorescence polarization. shares compounds with GSTO1 inh. inhibition, % at 5.96 µM. actives 54% (n = 2,400);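 active = inhibition above the primary screen's cutoff, its mean inhibition plus 3 SD, cut at about 35% in these data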;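 also: loss of polarization as inhibitors block binding of rhodamine sulfonate ester activity probe; 0% = GSTO1 with DMSO and 100% = wells lacking GSTO1 enzyme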
PAD4 FP conf: confirmation of human PAD4 inhibitors. shares compounds with PAD4 inh. recombinant PAD4, RCA probe fluorescence polarization. inhibition, % at 6.36 µM. actives 28% (n = 1,200);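 active = mean inhibition across replicates above the hit cutoff set by the earlier primary screen, cut at about 15% in these data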;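 also: inhibitors block active-site labeling by the probe so polarization falls; 0% = PAD4 with probe and DMSO and 100% = probe without PAD4 enzyme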
HKDC1 act conf2: HKDC1 (human) activation, single-dose confirmed; inhibition, % at 20 µM; AID 504708; shares compounds with HKDC1 inh; recombinant HKDC1, G6PDH/diaphorase resazurin fluorescence; active compounds read low; actives 14% (n = 740);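 active = inhibition at or below a set negative limit, negative inhibition meaning the enzyme was activated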
UCH37 reconfirm: confirmation of human UCH37 deubiquitinating enzyme inhibitors | shares compounds with UCH37 inh | Proteasome-bound UCH37, Ub-AMC cleavage fluorescence | inhibition, % at 20 µM | actives 27% (n = 480) | AID 624100;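 active = average inhibition over replicates above about 50%, so the earlier screening hit is confirmed, limit read from the data; inactive = the rest, counted as false positives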;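 also: based on cleavage rate fitted by regression over a 30 min kinetic read; 0% = proteasome plus Ub-AMC and 100% = Ub-AMC without proteasome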
TDP2 confirm: human TDP2 inhibition, confirmation | shares compounds with TDP2 absorb | recombinant human TDP2, absorbance read-out | inhibition, % at 12.8 µM | actives 22% (n = 1,100) | AID 743263; in the data active = inhibition above about 25%;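 also: 0% = vehicle with enzyme and 100% = no enzyme buffer only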
* hit, by the source's call; ! = a repeat was not active. An excerpt weighted towards active compounds, which were near 1.6% of everything screened.

`O=C1OCCN1N=Cc1ccc([N+](=O)[O-])o1` gave UCH37 inh 4.
Screening C[n+]1c(-c2ccccc2)c2cc(N)ccc2c2ccc(N)cc21 returned PAD4 inh 81*, TDP2 absorb 58*, UCH37 inh 6, HKDC1 inh 3, CTSL1 counter 31*, GSTO1 inh 104*, GSTO1 inh conf 90*, PAD4 FP conf 74* and TDP2 confirm 20.
CN(C)[C@@H]1C(=O)C(C(N)=O)=C(O)[C@@]2(O)C(=O)C3=C(O)c4c(O)cccc4[C@@](C)(O)C3[C@H](O)C12 (some centres not stated) was read as PAD4 inh -1, TDP2 absorb 14, UCH37 inh -7, HKDC1 inh 20, CTSL1 counter 4, GSTO1 inh 62* and GSTO1 inh conf 66*!.
For CCCCCC(=NO)c1c[nH]c2ccccc12 the results were UCH37 inh 5.
COC(=O)C1=C(c2ccc(F)cc2F)C[C@@H]2CC[C@H]1N2C(=O)N1CCCC1 was read as PAD4 inh 2, TDP2 absorb 0, UCH37 inh -1 and HKDC1 inh 1.
Screening ON=C1CCC2CN(C3CCCCC3)CC2C1 (configuration not stated) returned UCH37 inh -1.
For O=C(NC1(C(F)(F)F)Oc2ccccc2O1)N1CCC2(CC1)OCCO2 the results were PAD4 inh 0, TDP2 absorb 3, UCH37 inh -1, HKDC1 inh 5, CTSL1 counter -3, GSTO1 inh 42* and GSTO1 inh conf 9.
`CC(Cl)(Cl)C(=NP(=S)(N1CCOCC1)N1CCOCC1)N1CCOCC1` gave UCH37 inh 1.
Screening C=CCn1c(O)c(C(CC)=Nc2ccc(N(C)C)cc2)c(=O)[nH]c1=O returned PAD4 inh 30*, TDP2 absorb 7, UCH37 inh 2, HKDC1 inh -4, CTSL1 counter -2, GSTO1 inh 65*, GSTO1 inh conf 3 and PAD4 FP conf 9.
`CCCN1CCc2cc(O)cc3c2[C@H]1Cc1ccc(O)c(O)c1-3` gave PAD4 inh 18*, TDP2 absorb 9, UCH37 inh 1, HKDC1 inh 8, CTSL1 counter 5, GSTO1 inh 89*, GSTO1 inh conf 3 and PAD4 FP conf -6.
Screening Cn1ncnc2c(=O)n(C)c(=O)nc1-2 returned PAD4 inh 68*, UCH37 inh 100*, HKDC1 inh 69*, CTSL1 counter 111*, GSTO1 inh 94*, GSTO1 inh conf 92*, PAD4 FP conf 66* and UCH37 reconfirm 100*.
COc1ccc(C(=O)NN=CC23CC[C@@H](O)CC2(O)CC[C@@H]2[C@@H]3CCC3(C)C(C4=CC(=O)OC4)CCC23O)cc1 (some centres not stated) was read as UCH37 inh 6.
CN1CCc2cc3c(c4c2C1Cc1ccccc1-4)OCO3 (configuration not stated) was read as PAD4 inh 58*, TDP2 absorb 23, HKDC1 inh 32, CTSL1 counter 4, GSTO1 inh 77*, GSTO1 inh conf 63*, PAD4 FP conf -12 and HKDC1 act conf2 -1.

From PubChem
